The EC50 is the concentration at which the effect is half-maximal. Low readings indicate higher potency in that assay, high ones lower potency in that assay. As a reminder, the CC50 is the concentration giving 50% cytotoxicity. A higher CC50 goes with lower toxicity to the cells.

The subject of test [1] is MT4. Kind of test: Concentration of compound required to achieve 50% protection of MT-4 cells against HIV-1 virus induced cytopathic effect. Particulars: Homo sapiens. Format: functional, cell-based. Summed up:
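HIV-1-infected MT-4 cells, scored for protection against virus-induced cytopathic effect. EC50 is the concentration protecting 50% of cells, given as the mean (± standard deviation or range) of at least two separate experiments.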
(In general: Cytopathic effects are the visible damage that an infection or toxin causes in cultured cells.)

The nature of test [2]: CC50/EC50 ratio expressed as selectivity index(SI). It is filed as functional. Summed up: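 Ratio of two MT-4 values from this work. CC50 is the concentration that reduces the viability of mock-infected MT-4 cells by 50%. EC50 is the concentration giving 50% protection of HIV-1-infected MT-4 cells against virus cytopathic effect. Both are means (± standard deviation or range) of at least two separate experiments.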

Test [3] has as its system MT4. Kind of test: Concentration of compound required to reduce the viability of mock infected MT-4 cells against HIV-1 by 50%. Format: functional. As to conditions: Homo sapiens. In outline: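 Mock-infected MT-4 cells were exposed to the compound, and viability was measured. CC50 is the concentration that lowers the viability of these uninfected cells by 50%. Values are means (± standard deviation or range) from at least two separate experiments.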

A value given as a limit tells only on which side of the number the result lay.

The molecule `CCc1c(Sc2ccccc2)n(COCCO)c(=O)[nH]c1=O` had an EC50 with MT4 [1] of 0.12 µM.
As for `Cc1cn([C@H]2C[C@H](N=[N+]=[N-])[C@@H](CO)O2)c(=O)[nH]c1=O` [ZIDOVUDINE], the midpoint of the response with MT4 [1], the EC50, lay at 0.003 µM. Moreover, the Ratio in test [2] came to 2600.
Consider `COCCOCn1c(Sc2ccccc2)c(C)c(=O)[nH]c1=O`, for which the EC50 in the test with MT4 [1] was determined as 8.7 µM. The CC50 with MT4 [3] came to 299 µM. Further, the Ratio in test [2] came out at 34.
With `Cc1c(Sc2ccccc2)n(COCc2ccccc2)c(=O)[nH]c1=O`, the EC50 in the test with MT4 [1] was found to be 0.088 µM. Also, the CC50 in the test with MT4 [3] came to 95 µM. For the same molecule, in test [2], the Ratio was found to be 1080.
Take `Cc1c(Sc2ccccc2)n(COCCOCc2ccccc2)c(=O)[nH]c1=O`: the EC50 in the test with MT4 [1] was more than 20 µM. Further, half-maximal cytotoxicity in the test on MT4 [3] (CC50) was put at 45 µM. Moreover, in test [2], the Ratio was less than 2.3.
The molecule `Cc1c(Sc2ccccc2)n(COCCO)c(=O)[nH]c1=O` [HEPT] came in with an EC50 with MT4 [1] of 6.5 µM. In the test with MT4 [3], this molecule gave a CC50 of more than 500 µM. The Ratio in test [2] is more than 77.
With `Cc1c(Sc2ccccc2)n(COCCN=[N+]=[N-])c(=O)[nH]c1=O`, a half-maximal response with MT4 [1] (EC50) required 5.8 µM. In addition, the CC50 in the test with MT4 [3] turned out to be 186 µM. In test [2], the Ratio turned out to be 32.
`CCOCn1c(Sc2ccccc2)c(CC)c(=O)[nH]c1=O` gave a concentration for a half-maximal effect (EC50) in the test with MT4 [1] of 0.019 µM. Further, the midpoint of cytotoxicity in the test with MT4 [3], the CC50, lay at 161 µM. In test [2], the Ratio was 8500.
The like results for `CCc1c(Sc2ccccc2)n(COCc2ccccc2)c(=O)[nH]c1=O` were, in that order, 0.0059 µM, 34 µM and 5800.
For the molecule `CCOCn1c(Sc2ccccc2)c(C)c(=O)[nH]c1=O`, in the test on MT4 [1], a half-maximal response (EC50) required 0.33 µM. Also, the CC50 with MT4 [3] came to 231 µM. Also, the Ratio in test [2] was found to be 700.
The like results for `Cc1c(Sc2ccccc2)n(COCCF)c(=O)[nH]c1=O` were, in that order, 1.1 µM, 209 µM and 190.
The like results for `Cc1c(Sc2ccccc2)n(COCCCl)c(=O)[nH]c1=O` were, in that order, 1.5 µM, 196 µM and 131.
